DENV2 CPE: inhibitors of DENV2 cytopathic effect, primary screen, cell-based, plate reader, single concentration; CPE inhibition, % at 9.99 µM; 350,000 compounds, 1.7% hits; AID 651640, 2012; DENV2-infected cells, cytopathic effect rescue; in the data active = CPE inhibition above about 20%, passing the limit was not always enough; inconclusive = no clear call, values can overlap the other calls; tested in BHK-21 cells;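 also: 0% = median of neutral control wells and 100% = median of positive control wells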
E-selectin induc: E-selectin induction in HUVECs, primary screen, imaging, HUVEC, immunofluorescence imaging, single point; P16581; normalized: neutral wells 0, TNF-alpha wells 100; activation, % at 7.58 µM; 260,000 compounds, 0.37% hits; AID 686992, 2013;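 active = mean E-selectin-positive cell signal at least 10% of the positive control, reached in at least 60% of replicates, without over 20% cell loss; inconclusive = no rule given, readout overlaps actives, possibly toxicity-flagged; inactive = the rest, including those meeting only one limit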
Target sequence (P16581 whole entry, looked up): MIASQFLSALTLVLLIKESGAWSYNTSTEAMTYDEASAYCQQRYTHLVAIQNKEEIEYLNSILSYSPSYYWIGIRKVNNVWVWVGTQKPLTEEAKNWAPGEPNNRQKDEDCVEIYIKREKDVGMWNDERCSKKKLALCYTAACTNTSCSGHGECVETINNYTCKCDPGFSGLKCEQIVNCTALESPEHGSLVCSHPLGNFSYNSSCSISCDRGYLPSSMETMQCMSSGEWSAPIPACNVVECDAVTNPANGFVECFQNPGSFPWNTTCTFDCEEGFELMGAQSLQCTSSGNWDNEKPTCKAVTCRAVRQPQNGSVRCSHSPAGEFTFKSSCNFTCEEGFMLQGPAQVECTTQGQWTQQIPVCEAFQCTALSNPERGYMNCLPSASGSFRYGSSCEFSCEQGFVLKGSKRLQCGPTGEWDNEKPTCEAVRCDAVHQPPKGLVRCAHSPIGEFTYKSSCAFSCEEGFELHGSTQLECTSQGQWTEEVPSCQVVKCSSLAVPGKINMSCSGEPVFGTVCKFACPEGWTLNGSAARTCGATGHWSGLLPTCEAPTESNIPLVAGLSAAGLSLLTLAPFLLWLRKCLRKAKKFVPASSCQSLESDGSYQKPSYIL
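Read-out basis: % PE-positive cells; Test system: HUVEC primary endothelial cells; Technique: immunofluorescence imaging; Dosing: single-point compound dose.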
FGF22 binding: binders of human FGF22 protein, primary screen, FGF22 synaptogenesis inhibitor project, biophysical, thermal shift, single point; 340,000 compounds, 1.5% hits; activity (Tm shift, normalised), % at 9.99 µM; recombinant FGF22 thermal shift, SYPRO orange fluorescence; percent of sucrose octasulfate shift, DMSO zero; AID 651658, 2012; Fibroblast growth factor 22 (Homo sapiens), Q9HCT0;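 active = mean Tm shift, scaled 0 neutral to 100 positive control, at about 1.3% or above, every replicate too, limit read from the data; inconclusive = no clear call, values can overlap the other calls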
ERAP1 inh: human ERAP1 aminopeptidase inhibitors, primary screen, biochemical, single point, plate reader | recombinant ERAP1, Leu-AMC fluorescence, 60 min | AID 652197, 2013 | 340,000 compounds, 0.15% hits | Endoplasmic reticulum aminopeptidase 1 (Homo sapiens), Q9NZ08 | inhibition, % at 10.7 µM;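 active = mean replicate inhibition of at least 30%, or all replicates individually reaching that 30% level; inactive = mean below 30% and not every replicate reaching it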;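 also: 0% = neutral control wells and 100% = L-leucinethiol positive control wells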
CFTR F508del cor: F508del CFTR correction, initial screen, CFBE line, single point. CFBE cells, YFP halide quenching; stimulated with forskolin plus potentiator P3; % fluorescence drop versus neutral controls. activity (quench increase), % at 7.58 µM. 350,000 compounds, 0.36% hits. AID 720511, 2013;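 active = mean added fluorescence quench of at least 8% versus neutral control, with both replicates also reaching 8%; inconclusive = only one of the mean or replicate conditions met; inactive = mean below 8% and not both replicates reaching 8%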;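 also: cells transiently co-express mutant CFTR-F508del with the halide-sensitive YFP; corrector assay measuring rescue of mutant channel to the surface after 24 h compound exposure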
The depositor's hits bear a star; ? = inconclusive; · = no result given; ! = not confirmed by another sample. Only some compounds are listed: those with a hit (about 3.7% of all), similar ones and a draw of the others.

SMILES | DENV2 CPE | E-selectin induc | FGF22 binding | ERAP1 inh | CFTR F508del cor
CC1=Nc2ccc(Br)cc2C(c2ccccc2)N1CC(=O)NN (stereo unspecified) | -0.1 | -0.2 | 43.2* | 2.6 | -2.1
COCC(=O)Nc1ccc2c(c1)[C@H]1C[C@@H](CC(=O)NC3CCCCC3)O[C@H](CO)[C@H]1O2 | 32.5* | 2.5 | 0.2 | 2.2 | 0.2
C[C@@H]1CN([C@H](C)CO)C(=O)c2cccc(NC(=O)C3CCOCC3)c2O[C@H]1CN(C)Cc1ccc(C(F)(F)F)cc1 | ? | -12.6 | 0.0 | 3.9 | -2.7
O=C(c1cc2cc(F)ccc2[nH]1)N(Cc1cccnc1)CC1CCCN(C2CCCCC2)C1 (stereo unspecified) | -2.1 | · | -0.3 | -2.9 | 3.3
CN1C(=O)c2cc(NC(=O)c3ccc4c(c3)OCO4)ccc2OC[C@H]2O[C@@H](CC(=O)O)CC[C@H]21 | 68.9* | 0.2 | 0.1 | 0.0 | 1.7
Cc1cc2c(cc1C)C(c1ccccc1OC(C)C)CC(=O)N2 (stereo unspecified) | -0.6 | 1.0 | 0.0 | -2.6 | 12.3*
C[C@H]1CN([C@@H](C)CO)C(=O)Cc2cc(NC(=O)Nc3ccc4c(c3)OCO4)ccc2O[C@@H]1CN(C)Cc1ccc(C(=O)O)cc1 | · | · | -0.2 | 2.3 | 0.6
C[C@H](CCC(=O)O)[C@H]1CC[C@H]2[C@@H]3CC[C@@H]4C[C@H](O)CC[C@]4(C)[C@H]3C[C@H](O)[C@]12C | 30.1*! | 0.1 | -0.6 | 12.2 | -12.6
CC(C)C#Cc1cnc2c(c1)C(=O)N([C@@H](C)CO)C[C@H](C)[C@H](CN(C)C(=O)Nc1ccccc1F)O2 | 5.3 | 0.7 | -0.1 | -1.4 | -2.1
C[C@@H]1CN([C@@H](C)CO)C(=O)Cc2cc(NC(=O)C3CC3)ccc2O[C@@H]1CN(C)Cc1ccc(-c2ccccc2)cc1 | 31.3* | 1.7 | -0.6 | -2.4 | 2.7
Cc1ccc(S(=O)(=O)N(C)C[C@H]2Oc3c(NC(=O)Nc4cccc5ccccc45)cccc3C(=O)N([C@H](C)CO)C[C@@H]2C)cc1 | 34.7* | 0.0 | -0.9 | -0.2 | 2.4
O=C(C[C@@H]1CC[C@@H]2[C@H](COC[C@H](O)CN2Cc2ccc(Oc3ccccc3)cc2)O1)N1CCCCC1 | -6.6 | 0.0 | -0.5 | 1.6 | 1.6
C=CCN(CC=C)C(=O)Nc1cc(OC)ccc1OC | -3.4 | -0.1 | -0.1 | -0.1 | -1.3
C[C@H]1CN([C@@H](C)CO)C(=O)Cc2cc(NS(=O)(=O)c3cccs3)ccc2O[C@H]1CN(C)S(=O)(=O)c1cccs1 | · | 0.2 | · | · | -3.3
CCN1C(=NCC2CC2)N[C@@H](c2ccccc2)C(C(=O)OC)=C1C | -3.8 | · | 0.3 | 2.7 | -1.8
COc1ccc(CN(C)C[C@@H]2OCCCC[C@@H](C)Oc3ccc(NS(=O)(=O)c4ccc(Cl)cc4)cc3C(=O)N([C@H](C)CO)C[C@H]2C)cc1 | 70.4* | · | 0.1 | -4.6 | 2.0
COc1ccc(NC(=O)Nc2cccc3c2O[C@@H](CN(C)C(=O)Nc2cccc4ccccc24)[C@H](C)CN([C@@H](C)CO)C3=O)cc1 | -0.3 | 0.0 | -0.1 | · | -0.5
COc1ccc2c(c1)c(CC(=O)OCC(N)=O)c(C)n2C(=O)c1ccc(Cl)cc1 | 5.5 | · | 0.3 | -1.4 | 0.1
C[C@@H]1CN([C@H](C)CO)S(=O)(=O)c2ccc(C3=CCCCC3)cc2O[C@H]1CN(C)Cc1cccc(C(=O)O)c1 | -3.1 | 0.1 | -0.4 | 0.5 | 1.3
O=[N+]([O-])c1ccccc1/C=C/CN1CCN(Cc2ccc3c(c2)OCO3)CC1 | 47.3* | · | 0.1 | -7.4 | 0.9
COCCNC(=O)C[C@@H]1C[C@H]2c3cc(NC(=O)Nc4ccccc4)ccc3O[C@H]2[C@H](CO)O1 | 0.0 | 0.3 | -0.6 | -1.6 | 1.5
CCOC(=O)C1=C[C@@H](C(C)C)N(S(=O)(=O)c2ccc([N+](=O)[O-])cc2)[C@H]1c1ccccc1 | ? | -0.7 | -0.2 | -3.4 | 0.4
CCCNC(=S)NNC(=O)c1cc(C2CC2)nc2ccccc12 | 24.6* | -0.2 | 0.0 | -0.4 | 0.7
CNC[C@H]1Oc2cc(C#CCN(C)C)ccc2S(=O)(=O)N([C@H](C)CO)C[C@@H]1C | 9.5 | -0.7 | -0.2 | 1.4 | -3.0
COCCCNC(=O)CSc1nc2c(sc(=S)n2-c2cc(Cl)ccc2OC)c(=O)[nH]1 | -2.3 | 46.5* | 3.0* | -0.4 | 2.2
SMILES | DENV2 CPE | E-selectin induc | FGF22 binding | ERAP1 inh | CFTR F508del cor
C=C1SC(Nc2c(C)cccc2C)=NC12CCCCC2 | 0.5 | · | 0.0 | · | 2.8
CCOc1ccc(C(=O)NCC(c2ccco2)N2CCOCC2)cc1 (stereo unspecified) | 26.0* | · | -0.1 | -1.5 | 0.1
Cc1noc(C)c1S(=O)(=O)N(C)C[C@@H]1Oc2ccc(NC(=O)Nc3ccc(F)cc3)cc2CC(=O)N([C@H](C)CO)C[C@H]1C | 0.0 | 44.6* | -0.7 | 3.9 | 2.2
COc1ccccc1-c1noc2c1C(=O)N(Cc1cn(Cc3ccccc3)nn1)CC2 | 55.8* | -0.1 | 0.3 | 0.5 | -2.4
CSc1ncccc1C(=O)N1CCCC(C(=O)c2ccc3ccccc3c2)C1 (stereo unspecified) | 16.0 | -0.1 | 43.1* | -1.1 | -0.1
C/C(CC(=O)Nc1ccccc1Cl)=N\NC(=O)C(=O)NCCO | -1.5 | 0.0 | -0.1 | -0.6 | 1.4
Cc1noc(C)c1NC(=O)Nc1ccc2c(c1)C(=O)N([C@@H](C)CO)C[C@@H](C)[C@@H](CN(C)S(=O)(=O)c1ccc(F)cc1)O2 | 1.6 | -0.1 | 0.5 | 6.0 | 0.0
CC(C)C#Cc1ccc([C@@H]2[C@H](CO)N3CCCCN(CC4CC4)C[C@@H]23)cc1 | 21.7* | -0.2 | -0.4 | -3.1 | 1.1
O=C(N/N=C/c1cccn1-c1ccc([N+](=O)[O-])cc1)c1cccnc1 | 115.8* | 0.5 | 0.1 | 6.9 | 0.0
NNC(=O)CN1C(c2ccccc2)=Nc2ccc(Br)cc2C1c1ccccc1 (stereo unspecified) | 3.8 | · | 43.1* | 0.2 | -1.8
Cc1ccc(S(=O)(=O)N[C@@H]2C=C[C@@H](CC(=O)N3CCc4ccccc4C3)O[C@H]2CO)cc1 | 12.6 | -0.7 | -0.6 | -0.6 | 1.4
COc1ccc(NC(=O)Nc2ccc3c(c2)C(=O)N([C@@H](C)CO)C[C@H](C)[C@@H](CN(C)S(=O)(=O)c2cn(C)cn2)OCCCC[C@H](C)O3)cc1 | 7.6 | 0.1 | 0.0 | · | -3.0
O=C(N/N=C/c1cc(Br)cc(Cl)c1O)c1ccc2c(c1)OCO2 | -12.7 | · | 0.0 | -0.9 | 11.7*
